The results in this text go back to ChEMBL document CHEMBL1137720, “New acyclic nucleosides analogues as potential analgesic, anti-inflammatory, anti-oxidant and anti-microbial derived from pyrimido[4,5-b]quinolines” (2009).

Each structure is given as a SMILES string.

Test [1] has as its system Rattus norvegicus. The test can be described thus: Antiinflammatory activity in Sprague-Dawley rat assessed as inhibition of carrageenan-induced paw edema after 4 hrs. The class given is functional. The procedure, abridged:
(§1)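 Adult female Sprague-Dawley rats, 150–180 g, were used (n = 6 per group). Paw volume increase after carrageenan was read at 1, 2, 3 and 4 h. % edema inhibition was calculated against untreated controls. The reference drug was given orally at 10 mg/kg as an aqueous suspension.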

For test [2], the species on record is Mus musculus. The test can be described thus: Analgesic activity in Swiss mouse assessed as reaction time after 30 mins by hot plate test. The class given is functional. The procedure, abridged:
(§2)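 Swiss mice of both sexes, 25–30 g, were housed at 22 ± 1 °C on a 12 h light/dark cycle with free access to diet and water. Hot-plate testing followed Turner's method.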
In general terms: In hot-plate and tail-flick tests a longer latency is read as antinociception.

Test [3] is filed under the species Mus musculus. Nature of the test: Analgesic activity in Swiss mouse assessed as reaction time after 60 mins by hot plate test. The class given is functional. In short, it runs like this: as §2
For test [4], the species on record is Mus musculus. Nature of the test: Analgesic activity in Swiss mouse assessed as reaction time after 90 mins by hot plate test. The class given is functional. In short, it runs like this: as §2
The nature of test [5]: Antioxidant activity in Sprague-Dawley rat erythrocytes assessed as ABTS-induced hemolysis after 1 hr. Type of test: functional, Erythrocyte. More on the design: concentration or dose not given beside the values.
The nature of test [6]: Antioxidant activity assessed as inhibition of ABTS-oxidation in 0.1 M phosphate buffer at pH 7. Type of test: functional. In short, it runs like this: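 ABTS (60 µM, 2 mL) was mixed with MnO2 (25 mg/mL) in 0.1 M phosphate buffer pH 7, then shaken, centrifuged and filtered. Radical solution A734 was set to about 0.5. MeOH/buffer served as negative control.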
Another test relates to Nucleic Acid. The test can be described thus: Inhibition of bleomycin-induced DNA damage assessed as absorbance at 532 nm after 1 hr at 37 degC. The class given is nucleic-acid assay. In short, it runs like this:
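The 0.5 mL reaction contained calf thymus DNA (0.5 mg/mL), bleomycin sulfate (0.05 mg/mL), MgCl2 (5 mM), FeCl3 (50 µM) and compound at varying concentrations. After 1 h at 37 °C, the reaction was stopped with EDTA. TBA (1%) and HCl (25%) were added, followed by 10 min at 80 °C. After centrifugation, DNA damage was read as A532.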

The next test deals with Escherichia coli. The test can be described thus: Antibacterial activity against Escherichia coli ATCC 23566 at 100 ug/disk after 24 to 48 hrs by agar disk diffusion method. The conditions noted are these: read-out: DIZ. Type of test: functional. The procedure, abridged:
(§3)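 Agar disc diffusion used sterile 5 mm filter-paper discs loaded with 100 µg per disc, with DMSO as solvent. Plates were incubated 24–28 h at 37 °C and inhibition zone diameters measured: 6–10 mm slight, 11–15 mm moderate, >15 mm high. For MIC, discs carried varying amounts, and MIC was the lowest amount giving no visible growth.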
In general terms: Agar diffusion results depend on both activity and mobility in agar.

The subject of a further test is Pseudomonas aeruginosa. The test can be described thus: Antibacterial activity against Pseudomonas aeruginosa ATCC 10145 at 100 ug/disk after 24 to 48 hrs by agar disk diffusion method. The conditions noted are these: read-out: DIZ. The class given is functional. In short, it runs like this:
as §3

In a further test the test system is Staphylococcus aureus. Nature of the test: Antibacterial activity against Staphylococcus aureus ATCC 25923 at 100 ug/disk after 24 to 48 hrs by agar disk diffusion method. The settings on record: read-out: DIZ. Type of test: functional. The procedure, abridged:
as §3

A further test concerns Candida albicans. Nature of the test: Antimicrobial activity against Candida albicans ATCC 14053 at 100 ug/disk after 5 days by agar disk diffusion method. The class given is functional. The conditions noted are these: ATCC 14053, 120 h, read-out: DIZ.
The test system of another test is Aspergillus fumigatus. The test can be described thus: Antimicrobial activity against Aspergillus fumigatus ATCC 96918 at 100 ug/disk after 5 days by agar disk diffusion method. The settings on record: ATCC 96918, 120 h, read-out: DIZ. Type of test: functional.
The subject of test [7] is Rattus norvegicus. Nature of the test: Antiinflammatory activity in Sprague-Dawley rat assessed as inhibition of carrageenan-induced paw edema after 1 hr. The class given is functional. The procedure, abridged: as §1
Test [8] concerns Rattus norvegicus. Nature of the test: Antiinflammatory activity in Sprague-Dawley rat assessed as inhibition of carrageenan-induced paw edema after 2 hrs. The class given is functional. In short, it runs like this:
as §1
Background: Carrageenan injected into the paw causes an acute inflammation.

For test [9], the system named is Rattus norvegicus. The test can be described thus: Antiinflammatory activity in Sprague-Dawley rat assessed as inhibition of carrageenan-induced paw edema after 3 hrs. The class given is functional. The procedure, abridged: as §1
Test [10] relates to Rattus norvegicus. Nature of the test: Antiinflammatory activity in Sprague-Dawley rat assessed as inhibition of carrageenan-induced paw edema at 10 mg/kg, po after 4 hrs. The class given is functional. In short, it runs like this: as §1
For test [11], the system named is Rattus norvegicus. The test can be described thus: Antiinflammatory activity in Sprague-Dawley rat assessed as inhibition of carrageenan-induced paw edema at 10 mg/kg, po after 1 hr. Type of test: functional. The procedure, abridged:
as §1

Test [12] concerns Rattus norvegicus. The test can be described thus: Antiinflammatory activity in Sprague-Dawley rat assessed as inhibition of carrageenan-induced paw edema at 10 mg/kg, po after 3 hrs. Type of test: functional. In short, it runs like this:
as §1

The species entered for test [13] is Rattus norvegicus. The test can be described thus: animal or person. The conditions noted are these: Sprague-Dawley, po, 2 h, read-out: INH.

Turning to `O=c1c2c(-c3ccc(Cl)cc3)c3c(nc2nc2[nH]nc([C@H](O)[C@H](O)[C@H](O)[C@H](O)CO)n12)/C(=C/c1ccc(Cl)cc1)CCC3`, the “inhibition (INH)” value with Rattus norvegicus [1] is 40.62%; in the test with Rattus norvegicus [7], 62.5%; in the test with Rattus norvegicus [8], 44%; with Rattus norvegicus [9], 42.03%. Further, the Activity in the test filed under Mus musculus [2] amounted to 4.65 s; in the test listed under Mus musculus [3], 7.4 s; in the test filed under Mus musculus [4], 9.567 s; in test [5], 4.23%. The inhibition in test [6] came to 81.5%. Further, in the test on Nucleic Acid, the deltaA stood at 0.026. Moreover, the zone of inhibition at 100 µg/disc in the test on Escherichia coli stood at 24 mm; in the test with Pseudomonas aeruginosa, 22 mm; in the test with Staphylococcus aureus, 19 mm; in the test on Candida albicans it was 12 mm; with Aspergillus fumigatus it was 16 mm.

On to `COc1ccc2c(c1)c(CC(=O)O)c(C)n2C(=O)c1ccc(Cl)cc1` [INDOMETHACIN], for which the inhibition in vivo at 10 mg/kg in the test with Rattus norvegicus [10] amounted to 57.8%; in the test on Rattus norvegicus [11], 50%; in the test with Rattus norvegicus [12], 65.2%; in the test filed under Rattus norvegicus [13], 58%.

One may read the inhibition as the share of the control response that was lost under treatment.
